Laboratory results from ChEMBL document CHEMBL3739273, “Synthesis, biological activity evaluation and molecular docking studies of novel coumarin substituted thiazolyl-3-aryl-pyrazole-4-carbaldehydes” (Bioorg Med Chem Lett, 2015).
In brackets after ≈: the same amount, converted by molar mass. Activity calls are given as the source filed them. No cut-off for these calls is given here.

Columns and labels:
Bacillus spizizenii [1] = assay: Antibacterial activity against Bacillus subtilis ATCC 6633 after 24 hrs by microtiter plate method; assay type: functional
Summary of the method: (§1)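 Test concentrations reported in µg/mL. Gentamycin sulfate and ampicillin were the reference drugs.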

Proteus vulgaris [2] = assay: Antibacterial activity against Proteus vulgaris ATCC 13315 after 24 hrs by microtiter plate method; assay type: functional; summary of the method: as §1
Escherichia coli [3] = assay: Bactericidal activity against Escherichia coli ATCC 8739 after 24 hrs; assay type: functional; conditions: for MBC: ATCC 8739, 24 h, read-out: MBC99.9
Summary of the method: (§2)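 MBC determined by a standard MBC protocol alongside the MIC, with values in µg/mL. Gentamycin sulfate and ampicillin were the references.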

Escherichia coli [4] = assay: Antibacterial activity against Escherichia coli ATCC 8739 after 24 hrs by microtiter plate method; assay type: functional; summary of the method: as §1
Klebsiella pneumoniae [5] = assay: Antibacterial activity against Klebsiella pneumoniae ATCC 43816 after 24 hrs by microtiter plate method; assay type: functional; summary of the method: as §1
Staphylococcus aureus [6] = assay: Antibacterial activity against methicillin-resistant Staphylococcus aureus NCTC 13616 after 24 hrs by microtiter plate method; assay type: functional
Bacillus cereus [7] = assay: Bactericidal activity against Bacillus cereus ATCC 14579 after 24 hrs; assay type: functional; conditions: for MBC: ATCC 14579, 24 h, read-out: MBC99.9; summary of the method: as §2
Klebsiella pneumoniae [8] = assay: Bactericidal activity against Klebsiella pneumoniae ATCC 43816 after 24 hrs; assay type: functional; conditions: for MBC: ATCC 43816, 24 h, read-out: MBC99.9; summary of the method: as §2
Bacillus spizizenii [9] = assay: Bactericidal activity against Bacillus subtilis ATCC 6633 after 24 hrs; assay type: functional; conditions: for MBC: ATCC 6633, 24 h, read-out: MBC99.9; summary of the method: as §2
Staphylococcus aureus [10] = assay: Bactericidal activity against methicillin-resistant Staphylococcus aureus NCTC 13616 after 24 hrs; assay type: functional; conditions: for MBC: NCTC 13616, 24 h, read-out: MBC99.9
Summary of the method: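 MBC determined by a standard MBC protocol run alongside the MIC determination. Gentamycin sulfate and ampicillin served as reference drugs.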

Bacillus cereus [11] = assay: Antibacterial activity against Bacillus cereus ATCC 14579 after 24 hrs by microtiter plate method; assay type: functional; summary of the method: as §1
Proteus vulgaris [12] = assay: Bactericidal activity against Proteus vulgaris ATCC 13315 after 24 hrs; assay type: functional; conditions: for MBC: ATCC 13315, 24 h, read-out: MBC99.9; summary of the method: as §2
Escherichia coli [13] = assay: Antibacterial activity against Escherichia coli ATCC 8739 assessed as growth inhibition at 100 ug/ml after 24 hrs by agar well diffusion method; assay type: functional
Summary of the method: (§3)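 Agar well diffusion. Compounds were tested at 10, 20, 100, 200 and 300 µg/mL, and the zone of inhibition was measured in mm. Gentamycin sulfate was the reference drug.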

Cytochrome P450 2A6 = molecular target: T1, Cytochrome P450 2A6 (Homo sapiens, UniProt P11509); assay: Inhibition of human microsomal CYP2A6; assay type: ADME
T1 sequence (P11509 whole entry): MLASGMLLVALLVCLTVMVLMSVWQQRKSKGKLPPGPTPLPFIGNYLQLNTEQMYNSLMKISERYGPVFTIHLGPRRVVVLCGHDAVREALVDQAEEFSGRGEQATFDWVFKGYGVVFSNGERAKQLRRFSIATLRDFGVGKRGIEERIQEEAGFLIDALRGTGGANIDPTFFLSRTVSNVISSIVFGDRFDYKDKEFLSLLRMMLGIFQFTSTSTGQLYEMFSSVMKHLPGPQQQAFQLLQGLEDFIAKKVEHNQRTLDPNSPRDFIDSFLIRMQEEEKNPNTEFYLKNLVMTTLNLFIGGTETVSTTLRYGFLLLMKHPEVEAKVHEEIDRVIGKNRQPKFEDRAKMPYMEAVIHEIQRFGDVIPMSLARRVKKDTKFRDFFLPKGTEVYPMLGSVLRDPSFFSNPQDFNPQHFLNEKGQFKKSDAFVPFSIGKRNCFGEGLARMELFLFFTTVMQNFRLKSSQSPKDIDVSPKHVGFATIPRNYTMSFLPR

[14] = Anticancer activity against human DU145 cells assessed as cell viability after 48 hrs by MTT assay; assay type: functional, cell-based; conditions: DU-145, 48 h
Summary of the method: (§4)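 MTT cytotoxicity assay in human DU-145 prostate, MCF-7 breast and HeLa cervical cancer cell lines. Doxorubicin was the reference drug.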

Bacillus cereus [15] = assay: Antibacterial activity against Bacillus cereus ATCC 14579 assessed as growth inhibition at 100 ug/ml after 24 hrs by agar well diffusion method; assay type: functional; summary of the method: as §3
Proteus vulgaris [16] = assay: Antibacterial activity against Proteus vulgaris ATCC 13315 assessed as growth inhibition at 100 ug/ml after 24 hrs by agar well diffusion method; assay type: functional; summary of the method: as §3
HeLa = assay: Anticancer activity against human HeLa cells assessed as cell viability after 48 hrs by MTT assay; assay type: functional, cell-based; summary of the method: as §4
MCF7 = assay: Anticancer activity against human MCF7 cells assessed as cell viability after 48 hrs by MTT assay; assay type: functional, cell-based; conditions: MCF7, 48 h; summary of the method: as §4
Klebsiella pneumoniae [17] = assay: Antibacterial activity against Klebsiella pneumoniae ATCC 43816 assessed as growth inhibition at 100 ug/ml after 24 hrs by agar well diffusion method; assay type: functional; summary of the method: as §3
Bacillus spizizenii [18] = assay: Antibacterial activity against Bacillus subtilis ATCC 6633 assessed as growth inhibition at 100 ug/ml after 24 hrs by agar well diffusion method; assay type: functional, organism-based; summary of the method: as §3
Staphylococcus aureus [19] = assay: Antibacterial activity against methicillin-resistant Staphylococcus aureus NCTC 13616 assessed as growth inhibition at 100 ug/ml after 24 hrs by agar well diffusion method; assay type: functional, organism-based
Summary of the method: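 Agar well diffusion assay with compounds applied to wells at several concentrations, including the 100 level reported here. The zone of inhibition was measured in mm. Gentamycin sulfate was the standard drug.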

GENTAMICIN
MIC (Bacillus spizizenii [1]): 45 µg/mL | MIC (Proteus vulgaris [2]): 4 µg/mL | MBC99.9 (Escherichia coli [3]): 8 µg/mL | MIC (Escherichia coli [4]): 2 µg/mL | MIC (Klebsiella pneumoniae [5]): 4 µg/mL | MIC (Staphylococcus aureus [6]): 22 µg/mL | MBC99.9 (Bacillus cereus [7]): 22 µg/mL | MBC99.9 (Klebsiella pneumoniae [8]): 16 µg/mL | MBC99.9 (Bacillus spizizenii [9]): 80 µg/mL | MBC99.9 (Staphylococcus aureus [10]): 50 µg/mL | MIC (Bacillus cereus [11]): 10 µg/mL | MBC99.9 (Proteus vulgaris [12]): 8 µg/mL

Cc1ccc(-c2nn(-c3nc(-c4cc5cc(Br)ccc5oc4=O)cs3)cc2C=O)cc1
growth inhibition (GI) (Escherichia coli [13]): Active | MIC (Bacillus spizizenii [1]; ATCC 6633, 24 h): 125 µg/mL (≈ 254 µM) | MIC (Proteus vulgaris [2]; ATCC 13315, 24 h): 122 µg/mL (≈ 247 µM) | Ki (Cytochrome P450 2A6): 0.00154 µM | IC50 [14]: 20.9 µM | MBC (Escherichia coli [3]): 270 µg/mL (≈ 548 µM) | growth inhibition (GI) (Bacillus cereus [15]): Active | MIC (Escherichia coli [4]; ATCC 8739, 24 h): 135 µg/mL (≈ 273 µM) | MIC (Klebsiella pneumoniae [5]; ATCC 43816, 24 h): 124 µg/mL (≈ 252 µM) | MIC (Staphylococcus aureus [6]; NCTC 13616, 24 h): 138 µg/mL (≈ 280 µM) | MBC (Bacillus cereus [7]): 250 µg/mL (≈ 508 µM) | MBC (Klebsiella pneumoniae [8]): 250 µg/mL (≈ 508 µM) | growth inhibition (GI) (Proteus vulgaris [16]): Active | IC50 (HeLa): 14.1 µM | IC50 (MCF7): 35.2 µM | growth inhibition (GI) (Klebsiella pneumoniae [17]): Active | MBC (Bacillus spizizenii [9]): 250 µg/mL (≈ 508 µM) | growth inhibition (GI) (Bacillus spizizenii [18]): Active | growth inhibition (GI) (Staphylococcus aureus [19]): Active | MBC (Staphylococcus aureus [10]): 275 µg/mL (≈ 559 µM) | MIC (Bacillus cereus [11]; ATCC 14579, 24 h): 126 µg/mL (≈ 256 µM) | MBC (Proteus vulgaris [12]): 240 µg/mL (≈ 487 µM)

O=Cc1cn(-c2nc(-c3cc4cc(Cl)ccc4oc3=O)cs2)nc1-c1ccccc1
MIC (Bacillus spizizenii [1]; ATCC 6633, 24 h): 130 µg/mL (≈ 298 µM) | MIC (Proteus vulgaris [2]; ATCC 13315, 24 h): 130 µg/mL (≈ 300 µM) | Ki (Cytochrome P450 2A6): 0.00258 µM | IC50 [14]: > 100 µM | MBC (Escherichia coli [3]): 265 µg/mL (≈ 611 µM) | MIC (Escherichia coli [4]; ATCC 8739, 24 h): 135 µg/mL (≈ 310 µM) | MIC (Klebsiella pneumoniae [5]; ATCC 43816, 24 h): 129 µg/mL (≈ 297 µM) | MIC (Staphylococcus aureus [6]; NCTC 13616, 24 h): 150 µg/mL (≈ 346 µM) | MBC (Bacillus cereus [7]): 275 µg/mL (≈ 634 µM) | MBC (Klebsiella pneumoniae [8]): 190 µg/mL (≈ 438 µM) | IC50 (HeLa): 12.8 µM | IC50 (MCF7): > 100 µM | MBC (Bacillus spizizenii [9]): 190 µg/mL (≈ 438 µM) | growth inhibition (GI) (Staphylococcus aureus [19]): inactive | MBC (Staphylococcus aureus [10]): 300 µg/mL (≈ 691 µM) | MIC (Bacillus cereus [11]; ATCC 14579, 24 h): 139 µg/mL (≈ 319 µM) | MBC (Proteus vulgaris [12]): 260 µg/mL (≈ 599 µM)

O=Cc1cn(-c2nc(-c3cc4cc(Cl)cc(Cl)c4oc3=O)cs2)nc1-c1ccccc1
growth inhibition (GI) (Escherichia coli [13]): Active | MIC (Bacillus spizizenii [1]; ATCC 6633, 24 h): 123 µg/mL (≈ 263 µM) | MIC (Proteus vulgaris [2]; ATCC 13315, 24 h): 132 µg/mL (≈ 281 µM) | Ki (Cytochrome P450 2A6): 0.00307 µM | IC50 [14]: 41.1 µM | MBC (Escherichia coli [3]): 240 µg/mL (≈ 512 µM) | growth inhibition (GI) (Bacillus cereus [15]): Active | MIC (Escherichia coli [4]; ATCC 8739, 24 h): 120 µg/mL (≈ 255 µM) | MIC (Klebsiella pneumoniae [5]; ATCC 43816, 24 h): 118 µg/mL (≈ 252 µM) | MIC (Staphylococcus aureus [6]; NCTC 13616, 24 h): 115 µg/mL (≈ 246 µM) | MBC (Bacillus cereus [7]): 175 µg/mL (≈ 374 µM) | MBC (Klebsiella pneumoniae [8]): 175 µg/mL (≈ 374 µM) | growth inhibition (GI) (Proteus vulgaris [16]): Active | IC50 (HeLa): 13.8 µM | IC50 (MCF7): 76.3 µM | growth inhibition (GI) (Klebsiella pneumoniae [17]): Active | MBC (Bacillus spizizenii [9]): 250 µg/mL (≈ 534 µM) | growth inhibition (GI) (Bacillus spizizenii [18]): Active | growth inhibition (GI) (Staphylococcus aureus [19]): Active | MBC (Staphylococcus aureus [10]): 175 µg/mL (≈ 374 µM) | MIC (Bacillus cereus [11]; ATCC 14579, 24 h): 117 µg/mL (≈ 250 µM) | MBC (Proteus vulgaris [12]): 260 µg/mL (≈ 555 µM)

Cc1ccc(-c2nn(-c3nc(-c4cc5ccccc5oc4=O)cs3)cc2C=O)cc1
MIC (Bacillus spizizenii [1]; ATCC 6633, 24 h): 150 µg/mL (≈ 363 µM) | MIC (Proteus vulgaris [2]; ATCC 13315, 24 h): 150 µg/mL (≈ 363 µM) | Ki (Cytochrome P450 2A6): 0.011 µM | IC50 [14]: 50.2 µM | MBC (Escherichia coli [3]): 260 µg/mL (≈ 629 µM) | MIC (Escherichia coli [4]; ATCC 8739, 24 h): 132 µg/mL (≈ 320 µM) | MIC (Klebsiella pneumoniae [5]; ATCC 43816, 24 h): 150 µg/mL (≈ 363 µM) | MIC (Staphylococcus aureus [6]; NCTC 13616, 24 h): 150 µg/mL (≈ 363 µM) | MBC (Bacillus cereus [7]): 270 µg/mL (≈ 653 µM) | MBC (Klebsiella pneumoniae [8]): 300 µg/mL (≈ 726 µM) | IC50 (HeLa): 37.4 µM | IC50 (MCF7): 69.5 µM | MBC (Bacillus spizizenii [9]): 300 µg/mL (≈ 726 µM) | growth inhibition (GI) (Staphylococcus aureus [19]): inactive | MBC (Staphylococcus aureus [10]): 300 µg/mL (≈ 726 µM) | MIC (Bacillus cereus [11]; ATCC 14579, 24 h): 135 µg/mL (≈ 327 µM) | MBC (Proteus vulgaris [12]): 300 µg/mL (≈ 726 µM)
